# Published values collected from several papers.
# Protocols differ between the studies behind these lines.
# Organism: Leishmania infantum
# Observed: parasite growth
SMILES,assay,system,setting,endpoint,value
O=C(N[C@@H](Cc1ccccc1)C(=O)c1nccs1)[C@H](Cc1ccccc1)NC(=O)N1CCOCC1,,,"intracellular, amastigote",IC50,> 64 µM
Cc1ccc(-c2c(-c3ccccn3)nc3n2CCC3)cc1,,,"5 days, intracellular, amastigote",EC50,0.501 µM
CCCCCCCCCCCCCCCCC#CC(=O)O,,,"52 h, promastigote",IC50,50.6 µM
O=C(N[C@@H](Cc1ccccc1)C(=O)c1nc2ccccc2s1)[C@H](Cc1ccccc1)NC(=O)N1CCOCC1,,,"intracellular, amastigote",IC50,12.7 µM
CCCCCCCCCCCCCCCCOP(=O)([O-])OCC[N+](C)(C)C,imaging,,"intracellular, amastigote",IC50,5.28 µM
Fc1ccc(Nc2c(-c3cccnn3)nc3ccccn23)cc1,,,"intracellular, amastigote",IC50,34.6 µM
"O=C(N[C@@H](CCc1ccccc1)C(=O)c1cc(-c2ccccc2)on1)[C@H](Cc1ccccc1)NC(=O)N1CCOCC1 (single isomer, unassigned)",,,"intracellular, amastigote",IC50,> 64 µM
c1ccc(-c2nc3n(c2-c2ccc4cccnc4c2)CCC3)nc1,,,"5 days, intracellular, amastigote",EC50,3.98 µM
CCCCCCCCCCCCCCCCOP(=O)([O-])OCC[N+](C)(C)C,imaging,mouse Macrophage,"5 days, intracellular, amastigote",EC50,8.3 µM
